Assays:
[1] = molecular target: T1, Cholecystokinin receptor type A (Rattus norvegicus, UniProt P30551); experiment: Binding affinity by competitive inhibition of the radioligand [3H]pCCK-8 at Cholecystokinin type A receptor from rat pancreas
T1 sequence (P30551 whole entry): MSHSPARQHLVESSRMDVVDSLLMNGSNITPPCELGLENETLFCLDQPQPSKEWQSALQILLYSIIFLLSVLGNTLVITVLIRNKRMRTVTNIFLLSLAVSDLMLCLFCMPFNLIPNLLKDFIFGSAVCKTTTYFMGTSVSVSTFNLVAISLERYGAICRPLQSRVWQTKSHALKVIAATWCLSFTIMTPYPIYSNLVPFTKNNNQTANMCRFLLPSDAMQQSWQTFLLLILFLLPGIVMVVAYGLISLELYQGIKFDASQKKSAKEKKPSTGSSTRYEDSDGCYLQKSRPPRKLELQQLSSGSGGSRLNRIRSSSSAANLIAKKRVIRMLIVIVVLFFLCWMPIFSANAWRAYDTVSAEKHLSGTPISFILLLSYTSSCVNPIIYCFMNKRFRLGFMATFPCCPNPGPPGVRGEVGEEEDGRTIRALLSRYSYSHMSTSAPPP
Summary of the method: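 Rat pancreas homogenized in Pipes HCl pH 6.5 with 30 mM MgCl2, centrifuged twice at 50000g, 4 °C. Membranes (0.2 mg protein/tube) incubated with 0.5 nM [3H]pCCK-8 plus bacitracin and soybean trypsin inhibitor (0.2 mg/mL each) for 120 min at 25 °C. […]. Seven concentrations in triplicate, at least three experiments.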

[2] = molecular target: T2, Gastrin/cholecystokinin type B receptor (Rattus norvegicus, UniProt P30553); experiment: Binding affinity by competitive inhibition of the radioligand [3H]pCCK-8 at Cholecystokinin type B receptor from rat cerebral cortex membrane
T2 sequence (P30553 whole entry): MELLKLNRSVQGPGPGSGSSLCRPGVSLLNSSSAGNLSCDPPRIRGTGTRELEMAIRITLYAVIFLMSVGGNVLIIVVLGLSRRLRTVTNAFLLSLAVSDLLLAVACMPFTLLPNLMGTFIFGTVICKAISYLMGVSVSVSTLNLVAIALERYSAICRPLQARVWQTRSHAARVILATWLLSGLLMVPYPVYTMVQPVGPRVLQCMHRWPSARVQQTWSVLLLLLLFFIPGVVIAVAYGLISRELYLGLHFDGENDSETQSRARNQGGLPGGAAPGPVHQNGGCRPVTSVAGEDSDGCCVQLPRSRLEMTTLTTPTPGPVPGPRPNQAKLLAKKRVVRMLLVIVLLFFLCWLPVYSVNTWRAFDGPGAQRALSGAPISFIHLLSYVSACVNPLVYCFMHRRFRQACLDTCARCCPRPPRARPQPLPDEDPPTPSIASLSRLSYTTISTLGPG

IC50 [1] [µM] | IC50 [2] [µM] | SMILES
> 1 | > 10 | O=C(N[C@H]1CCCN2C(=O)N(Cc3ccccc3)C(=O)C[C@H]12)c1cc2ccccc2[nH]1
> 1 | > 10 | O=C(Cc1c[nH]c2ccccc12)N[C@H]1CCCN2C(=O)N(Cc3ccccc3)C(=O)C[C@@H]12 [N-((4aS,5S)-2-Benzyl-1,3-dioxo-octahydro-pyrido[1,2-c]pyrimidin-5-yl)-2-(1H-indol-3-yl)-acetamide; compound with 1H-indole-3-carboxylic acid ((4aR,5R)-2-benzyl-1,3-dioxo-octahydro-pyrido[1,2-c]pyrimidin-5-yl)-amide]
